Assay results: ChEMBL document CHEMBL4382247, “A novel series of napabucasin derivatives as orally active inhibitors of signal transducer and activator of transcription 3 (STAT3)” (Eur J Med Chem, 2019)
Activity calls are given as the source filed them. The rule behind the calls is not given here.

Key:
[1] = Toxicity in BALB/c mouse implanted with mouse CT26 cells assessed as effect on spleen morphology by measuring cell inflammation at 50 mg/kg, po administered once daily by H and E staining based histopathological analysis; assay type: organism-based; conditions: in vivo
Outline: (§1)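 CT-26 subcutaneous flank tumour model in male BALB/c mice, five per group, dosed orally at 50mg/kg daily in 5% NMP/95% PEG 400 versus vehicle. After treatment, heart, liver, spleen, lung and kidney collected, sectioned and stained with H&E for histological examination.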

U-251 [2] = experiment: Decrease in total STAT3 level in human U251 cells at 200 nM after 24 hrs by Western blot analysis; assay type: ADME, cell-based; conditions: u-251, 24 h, 0.2 µM
Outline: (§2)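 Cells treated 24 and 48 h. Lysed in RIPA with protease inhibitors, protein quantified by BCA, equal amounts run on 10% SDS-PAGE and transferred to PVDF. Blocked in 5% milk, probed overnight at 4 °C with anti-total STAT3, anti-p-STAT3 (Tyr705) and GAPDH antibodies. ECL detection.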

HT-29 [3] = experiment: Potency index, ratio of napabucasin IC50 to test compound IC50 for human HT-29 cells; assay type: functional
U-251 [4] = experiment: Decrease in total STAT3 level in human U251 cells at 200 nM after 24 to 48 hrs by sandwich-ELISA; assay type: ADME, cell-based; conditions: u-251, 0.2 µM
Outline: (§3)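 Cells treated 24 or 48 h. Whole-cell lysates made in lysis buffer with protease inhibitor cocktail. Total STAT3 and p-STAT3 Y705 measured by sandwich ELISA. Three repeats; groups compared with control by paired t-test; means ± S.D.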

HepG2 [5] = experiment: Antiproliferative activity against human HepG2 cells after 72 hrs by MTT assay; assay type: functional, cell-based; conditions: HepG2, 72 h
Outline: (§4)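 Cells seeded at 5 × 10^3 per well and cultured 24 h before compound addition at varied concentrations, then grown a further 72 h; 0.5% DMSO as solvent control. MTT (5mg/ml solution) added for 4 h, formazan dissolved in DMSO, absorbance read at 570nm. Each treatment in triplicate; Mean ± SD.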

HepG2 [6] = experiment: Potency index, ratio of napabucasin IC50 to test compound IC50 for human HepG2 cells; assay type: functional
CT26 [7] = experiment: Potency index, ratio of napabucasin IC50 to test compound IC50 for mouse CT26 cells; assay type: functional
[8] = target: T1, Signal transducer and activator of transcription 3 (Homo sapiens, UniProt P40763); experiment: Inhibition of STAT3 phosphorylation at Y705 residue in human U251 cells at 200 nM after 24 hrs by Western blot analysis; assay type: cell-based; outline: as §2
HT-29 [9] = experiment: Antiproliferative activity against human HT-29 cells after 72 hrs by MTT assay; assay type: functional, cell-based; conditions: HT-29, 72 h; outline: as §4
[10] = Toxicity in BALB/c mouse implanted with mouse CT26 cells assessed as effect on lung morphology by measuring cell inflammation at 50 mg/kg, po administered once daily by H and E staining based histopathological analysis; assay type: organism-based; conditions: in vivo; outline: as §1
CT26 [11] = experiment: Antitumor activity against mouse CT26 cells implanted in BALB/c mouse assessed as tumor growth at 50 mg/kg, po administered once daily measured every 3 days relative to control; assay type: functional
Outline: (§5)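 Male BALB/c mice, 6 weeks old, given 1 × 10^6 CT-26 cells subcutaneously in the right flank. At about 70 mm3 tumour volume, randomized into groups of five and dosed orally once daily with 50mg/kg or vehicle (5% NMP in PEG 400). Tumours measured by caliper every 3 days, V = ab^2/2. Tumours weighed at sacrifice. TGI computed from mean tumour weights. T/C computed as mean RTV (Vt/V0) treated over control.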

[12] = Toxicity in BALB/c mouse implanted with mouse CT26 cells assessed as effect on lung morphology by measuring necrosis at 50 mg/kg, po administered once daily by H and E staining based histopathological analysis; assay type: organism-based; conditions: in vivo; outline: as §1
[13] = Toxicity in BALB/c mouse implanted with mouse CT26 cells assessed as effect on kidney morphology by measuring edema at 50 mg/kg, po administered once daily by H and E staining based histopathological analysis; assay type: organism-based; conditions: in vivo; outline: as §1
CT26 [14] = experiment: Antitumor activity against mouse CT26 cells implanted in BALB/c mouse assessed as tumor growth inhibition at 50 mg/kg, po administered once daily measured every 3 days relative to control; assay type: functional; conditions: 72 h, read-out: TGI; outline: as §5
HepG2 [15] = experiment: Decrease in total STAT3 level in human HepG2 cells at 400 nM after 24 hrs by Western blot analysis; assay type: ADME, cell-based; conditions: hepg2, 24 h, 0.4 µM; outline: as §2
[16] = Toxicity in BALB/c mouse implanted with mouse CT26 cells assessed as effect on spleen morphology by measuring edema at 50 mg/kg, po administered once daily by H and E staining based histopathological analysis; assay type: organism-based; conditions: in vivo; outline: as §1
HepG2 [17] = experiment: Decrease in total STAT3 level in human HepG2 cells at 400 nM after 24 to 48 hrs by sandwich-ELISA; assay type: ADME, cell-based; conditions: hepg2, 0.4 µM; outline: as §3
[18] = target: T1, Signal transducer and activator of transcription 3; experiment: Inhibition of STAT3 phosphorylation at Y705 residue in human HepG2 cells at 400 nM after 24 hrs by Western blot analysis; assay type: cell-based; outline: as §2
HepG2 [19] = experiment: Decrease in total STAT3 expression in human HepG2 cells at 400 nM after 24 hrs by DAPI staining based immunofluorescence microscopic analysis; assay type: ADME, cell-based; conditions: hepg2, 24 h, 0.4 µM
Outline: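 HepG2 cells treated 24 h, stained with the same anti-total STAT3 antibody as the blots, nuclei counterstained with DAPI. Imaged on an inverted microscope with a 20× objective.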

[20] = Hepatotoxicity in BALB/c mouse implanted with mouse CT26 cells assessed as effect on liver morphology by measuring edema at 50 mg/kg, po administered once daily by H and E staining based histopathological analysis; assay type: toxicity, organism-based; conditions: in vivo; outline: as §1
[21] = Toxicity in BALB/c mouse implanted with mouse CT26 cells assessed as behavioral alteration at 50 mg/kg, po administered once daily; assay type: organism-based; conditions: in vivo
Outline: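 Mice bearing subcutaneous CT-26 tumours, five per group, given 50mg/kg orally each day in 5% NMP/PEG 400, with an equal-volume vehicle control group. Body weight and behaviour monitored over the treatment period.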

[22] = target: T1, Signal transducer and activator of transcription 3; experiment: Inhibition of biotin-labelled DNA probe binding to recombinant N-terminal FLAG-tagged STAT3 (unknown origin) expressed in HEK293 cells at 100 to 200 nM by EMSA; assay type: cell-based
Outline: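 HEK293T cells transiently transfected with N-terminal FLAG-STAT3 (10 µg per 10 cm dish) and harvested at 48 h. STAT3 purified on anti-FLAG magnetic beads and eluted with FLAG peptide (200 µg/mL). Chemiluminescent EMSA with biotin-labelled STAT3 probe, 5 µL protein and 1 µL probe per lane. Cold-probe and anti-STAT3 antibody lanes included.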

[23] = Hepatotoxicity in BALB/c mouse implanted with mouse CT26 cells assessed as effect on liver morphology by measuring necrosis at 50 mg/kg, po administered once daily by H and E staining based histopathological analysis; assay type: toxicity, organism-based; conditions: in vivo; outline: as §1
[24] = Toxicity in BALB/c mouse implanted with mouse CT26 cells assessed as effect on spleen morphology by measuring necrosis at 50 mg/kg, po administered once daily by H and E staining based histopathological analysis; assay type: organism-based; conditions: in vivo; outline: as §1
[25] = Toxicity in BALB/c mouse implanted with mouse CT26 cells assessed as effect on lung morphology by measuring edema at 50 mg/kg, po administered once daily by H and E staining based histopathological analysis; assay type: organism-based; conditions: in vivo; outline: as §1

T1 sequence (P40763 whole entry): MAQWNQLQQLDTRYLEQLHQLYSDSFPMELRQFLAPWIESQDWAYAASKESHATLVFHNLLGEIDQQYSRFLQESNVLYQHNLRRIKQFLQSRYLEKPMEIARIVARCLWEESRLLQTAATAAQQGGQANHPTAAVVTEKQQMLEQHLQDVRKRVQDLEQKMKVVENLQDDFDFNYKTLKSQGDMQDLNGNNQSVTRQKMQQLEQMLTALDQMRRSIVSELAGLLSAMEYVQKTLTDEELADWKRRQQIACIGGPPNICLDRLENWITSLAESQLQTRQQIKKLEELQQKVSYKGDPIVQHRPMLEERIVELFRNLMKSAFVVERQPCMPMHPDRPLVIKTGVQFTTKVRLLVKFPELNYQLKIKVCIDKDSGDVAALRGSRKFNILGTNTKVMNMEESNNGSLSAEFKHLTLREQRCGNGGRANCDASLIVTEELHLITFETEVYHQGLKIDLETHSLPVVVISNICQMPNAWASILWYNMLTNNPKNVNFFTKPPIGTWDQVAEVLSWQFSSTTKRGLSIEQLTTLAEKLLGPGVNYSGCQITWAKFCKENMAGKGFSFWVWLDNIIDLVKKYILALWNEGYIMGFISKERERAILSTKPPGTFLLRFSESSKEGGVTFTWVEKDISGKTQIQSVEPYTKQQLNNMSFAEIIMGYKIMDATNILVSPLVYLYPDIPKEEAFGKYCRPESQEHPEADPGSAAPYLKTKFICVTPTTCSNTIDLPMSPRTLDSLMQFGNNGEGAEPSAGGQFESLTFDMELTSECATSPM

In the case of `O=C(NCCN1CCCCC1)c1cc2c(o1)C(=O)c1ccccc1C2=O`, the Activity [1] is reported as “Non-Toxic”, the Activity (U-251 [2]) is reported as “Toxic” and the “Ratio IC50” value (HT-29 [3]) is reported as over 10. For the same molecule, the Activity (U-251 [4]) was “Toxic”, the IC50 (HepG2 [5]) was 0.49 µM and the “Ratio IC50” value (HepG2 [6]) was over 10. For the same molecule, the “Ratio IC50” value (CT26 [7]) was over 10, the inhibition [8] was “Active” and the IC50 (HT-29 [9]) was 0.07 µM. For the same molecule, the Activity [10] was “Non-Toxic”, the T/C (CT26 [11]) was 28% and the Activity [12] was “Non-Toxic”. For the same molecule, the Activity [13] was “Non-Toxic”, the inhibition in vivo at 50 mg/kg (CT26 [14]) was 63% and the Activity (HepG2 [15]) was “Toxic”. The Activity [16] was “Non-Toxic”, the Activity (HepG2 [17]) was “Toxic” and the inhibition [18] was “Active”. For the same molecule, the Activity (HepG2 [19]) was “Toxic”, the Activity [20] was “Non-Toxic” and the Activity [21] was “Non-Toxic”. The inhibition [22] was “Active”, the Activity [23] was “Non-Toxic” and the Activity [24] was “Non-Toxic”. For the same molecule, the Activity [25] was “Non-Toxic”.
